This note sets out measurements from ChEMBL document CHEMBL1212721, “Mechanistic and structural insights into the proteolytic activation of Vibrio cholerae MARTX toxin” (Nat Chem Biol, 2009).

Calls of active or inactive are those of the source. No cut-off for these calls is given here.

Test [1] relates to Vibrio cholerae. Nature of the test: Inhibition of Vibrio cholerae recombinant MARTX toxin (3391-3650) cysteine protease domain autoprocessing assessed as reduction of GTPgamma-S-induced activation of protease activity at 100 uM after 15 mins by Coomassie staining based SDS-PAGE method. The method in brief:
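His6-tagged CPD (aa 3391–3650, 1 µM) in 60 mM NaCl, 20 mM Tris pH 7.5, 250 mM sucrose was preincubated with 100 µM inhibitor (30 min at room temperature per Methods; 15 min per legend). GTPγS was then added to 200 µM final to trigger autoprocessing, 2 h at 37°C. Read-out was 15% SDS-PAGE with Coomassie staining. Screen run in triplicate; hits confirmed in a secondary screen.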

Test [2] relates to Vibrio cholerae. Nature of the test: Inhibition of Vibrio cholerae recombinant MARTX toxin (3391-3650) cysteine protease domain autoprocessing assessed as concentration of InsP6 required to activate half maximal cleavage of the enzyme at 10 uM by Coomassie staining based SDS-PAGE method. The essentials:
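N-terminally His6-tagged CPD (aa 3391–3650, 1 µM) in 60 mM NaCl, 20 mM Tris pH 7.5, 250 mM sucrose was pretreated with 10 µM inhibitor for 30 min at room temperature. InsP6 was added across a concentration range, followed by 1 h at 37°C. Samples were run on SDS-PAGE with Coomassie staining and densitometry. Cleaved/total fraction was plotted against InsP6 and fitted with a Michaelis-Menten function to give AC50(I). Triplicates.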

Test [3] has as its system Vibrio cholerae. The test is described as follows: Inhibition of MARTX toxin cysteine protease domain autoprocessing at Leu3099 residue in wild type Vibrio cholerae at >50 uM by Western blot. The method in brief:
(§1)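 Culture supernatants were TCA-precipitated and resolved by SDS-PAGE. Western blot with a polyclonal anti-CPD antibody read out MARTX_Vc processing, seen as accumulation of unprocessed toxin (~460 kDa) compared with untreated wild-type supernatants.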
In general terms: Immunoblotting shows a protein as a band on a membrane.

The test system of test [4] is Vibrio cholerae. Nature of the test: Inhibition of MARTX toxin cysteine protease domain autoprocessing in wild type Vibrio cholerae by Western blot. The essentials: as §1
Test [5] concerns HFF. Nature of the test: Inhibition of Vibrio cholerae MARTX toxin cysteine protease domain autoprocessing assessed as assessed as reduction in actin cross linking in HFF cells at 50 uM pretreated for 15 before Vibrio cholerae supernatants addition by Western blot. The test is classed as cell-based.
Test [6] concerns Vibrio cholerae. The test is described as follows: Inhibition of MARTX toxin cysteine protease domain autoprocessing at Leu3441 residue in wild type Vibrio cholerae at 100 uM by Western blot. The method in brief: as §1
For test [7], the system named is HFF. The test is described as follows: Inhibition of MARTX toxin cysteine protease domain autoprocessing in Vibrio cholerae assessed as assessed as reduction in actin cross linking in HFF cells exposed to Vibrio cholerae supernatants pretreated at 50 uM for 15 mins by Western blot. The class given is cell-based.

In the case of `CCOC(=O)[C@@H]1O[C@H]1C(=O)N(CC(C)C)NC(=O)OCc1ccccc1` (relative stereo), the inhibition result in the test with Vibrio cholerae [1] was “Active”. Further, the Activity in the test with Vibrio cholerae [2] stood at 1.1 nM.

Regarding `CCOC(=O)[C@H]1O[C@@H]1C(=O)N(CC(C)C)NC(=O)[C@H](CC(C)C)NC(=O)OCc1ccccc1`, the inhibition result in the test on Vibrio cholerae [1] is “Active”. In the test with Vibrio cholerae [2], the Activity worked out at 11 nM.

Take `CCOC(=O)[C@@H]1O[C@H]1C(=O)N(CC(C)C)NC(=O)[C@H](CC(C)C)NC(=O)[C@H](CC(C)C)NC(=O)OCc1ccccc1`: the inhibition entry in the test on Vibrio cholerae [1] was “Active”. Besides, the Activity with Vibrio cholerae [2] is 5.2 nM.

With `CCOC(=O)[C@H]1O[C@@H]1C(=O)N(CC(C)C)NC(=O)[C@H](CC(C)C)NC(=O)[C@H](CC(C)C)NC(=O)OCc1ccccc1` (stereo in doubt; 7), the inhibition result in the test on Vibrio cholerae [1], in the test on Vibrio cholerae [3], in the test on HFF [5] and in the test on HFF [7] was “Active” in each case. For the same compound, the inhibition result in the test with Vibrio cholerae [4] is “Dose-dependent effect”. Besides, in the test with Vibrio cholerae [2], the Activity is 457 nM. Besides, the inhibition result in the test on Vibrio cholerae [6] was “inactive”.

Turning to `Cc1cccc(C)c1C(=O)OCC(=O)[C@H](CC(C)C)NC(=O)[C@H](C)NC(=O)OCc1ccccc1`, in the test on Vibrio cholerae [1], the inhibition entry is “Active”. The Activity in the test on Vibrio cholerae [2] turned out to be 187 nM.

On to `Cc1cccc(C)c1C(=O)OCC(=O)[C@H](CC(C)C)NC(=O)[C@H](C)NC(=O)[C@H](CCC(=O)O)NC(=O)OCc1ccccc1`, for which the inhibition result in the test on Vibrio cholerae [1], in the test on Vibrio cholerae [3] and in the test with HFF [7] was “Active” in each case. Further, in the test on Vibrio cholerae [4], the inhibition result was “Dose-dependent effect”. For the same compound, the inhibition entry in the test with HFF [5] and in the test on Vibrio cholerae [6] was “inactive” throughout. Further, the Activity in the test with Vibrio cholerae [2] was 529 nM.

As to `CCOC(=O)[C@H]1O[C@@H]1C(=O)N(CC(C)C)NC(=O)[C@H](CC(C)C)NC(=O)[C@H](CC(C)C)NC(=O)OCc1ccccc1` (stereo in doubt; 9), in the test with Vibrio cholerae [1], the inhibition entry was “Active”. For the same compound, the Activity with Vibrio cholerae [2] amounted to 74 nM.

Consider `CC(C)C[C@H](NC(=O)OCc1ccccc1)C(=O)N[C@@H](CC(C)C)C(=O)NN(CC(C)C)C(=O)[C@H]1O[C@@H]1C(=O)O`, for which the inhibition result in the test with Vibrio cholerae [1] is “Active”. For the same compound, the Activity in the test on Vibrio cholerae [2] was 158 nM.

Regarding `Cc1cccc(C)c1C(=O)OCC(=O)[C@H](CC(C)C)NC(=O)[C@H](C)NC(=O)[C@H](CCC(=O)O)NC(=O)[C@H](CCCCN)NC(=O)OCc1ccccc1`, the inhibition result with Vibrio cholerae [1] was “Active”. Besides, the Activity with Vibrio cholerae [2] amounted to 290 nM.

With `CCOC(=O)[C@H]1O[C@@H]1C(=O)N(CC(C)C)NC(=O)[C@H](CC(C)C)NC(C)=O`, the inhibition entry in the test on Vibrio cholerae [1] was “Active”. In the test with Vibrio cholerae [2], the Activity is 21 nM.
